Measurements as given in ChEMBL document CHEMBL4350954, “Identification of Thienopyrimidine Scaffold as an Inhibitor of the ABC Transport Protein ABCC1 (MRP1) and Related Transporters Using a Combined Virtual Screening Approach” (J Med Chem, 2019).

Key:
[1] = target: T1, Multidrug resistance-associated protein 1 (Homo sapiens, UniProt P33527); experiment: (§1) Reversal of ABCC1 (unknown origin)-mediated multidrug resistance in MDCK2 cells co-expressing MRP1 (unknown origin) assessed as resistance factor by measuring [GI50(resistant cell line without or with compound)/ GI50(sensitive cell line)] at 5 uM incubated for 72 hrs by MTT assay (reference value: 7); assay type: cell-based
T1 sequence (P33527 whole entry): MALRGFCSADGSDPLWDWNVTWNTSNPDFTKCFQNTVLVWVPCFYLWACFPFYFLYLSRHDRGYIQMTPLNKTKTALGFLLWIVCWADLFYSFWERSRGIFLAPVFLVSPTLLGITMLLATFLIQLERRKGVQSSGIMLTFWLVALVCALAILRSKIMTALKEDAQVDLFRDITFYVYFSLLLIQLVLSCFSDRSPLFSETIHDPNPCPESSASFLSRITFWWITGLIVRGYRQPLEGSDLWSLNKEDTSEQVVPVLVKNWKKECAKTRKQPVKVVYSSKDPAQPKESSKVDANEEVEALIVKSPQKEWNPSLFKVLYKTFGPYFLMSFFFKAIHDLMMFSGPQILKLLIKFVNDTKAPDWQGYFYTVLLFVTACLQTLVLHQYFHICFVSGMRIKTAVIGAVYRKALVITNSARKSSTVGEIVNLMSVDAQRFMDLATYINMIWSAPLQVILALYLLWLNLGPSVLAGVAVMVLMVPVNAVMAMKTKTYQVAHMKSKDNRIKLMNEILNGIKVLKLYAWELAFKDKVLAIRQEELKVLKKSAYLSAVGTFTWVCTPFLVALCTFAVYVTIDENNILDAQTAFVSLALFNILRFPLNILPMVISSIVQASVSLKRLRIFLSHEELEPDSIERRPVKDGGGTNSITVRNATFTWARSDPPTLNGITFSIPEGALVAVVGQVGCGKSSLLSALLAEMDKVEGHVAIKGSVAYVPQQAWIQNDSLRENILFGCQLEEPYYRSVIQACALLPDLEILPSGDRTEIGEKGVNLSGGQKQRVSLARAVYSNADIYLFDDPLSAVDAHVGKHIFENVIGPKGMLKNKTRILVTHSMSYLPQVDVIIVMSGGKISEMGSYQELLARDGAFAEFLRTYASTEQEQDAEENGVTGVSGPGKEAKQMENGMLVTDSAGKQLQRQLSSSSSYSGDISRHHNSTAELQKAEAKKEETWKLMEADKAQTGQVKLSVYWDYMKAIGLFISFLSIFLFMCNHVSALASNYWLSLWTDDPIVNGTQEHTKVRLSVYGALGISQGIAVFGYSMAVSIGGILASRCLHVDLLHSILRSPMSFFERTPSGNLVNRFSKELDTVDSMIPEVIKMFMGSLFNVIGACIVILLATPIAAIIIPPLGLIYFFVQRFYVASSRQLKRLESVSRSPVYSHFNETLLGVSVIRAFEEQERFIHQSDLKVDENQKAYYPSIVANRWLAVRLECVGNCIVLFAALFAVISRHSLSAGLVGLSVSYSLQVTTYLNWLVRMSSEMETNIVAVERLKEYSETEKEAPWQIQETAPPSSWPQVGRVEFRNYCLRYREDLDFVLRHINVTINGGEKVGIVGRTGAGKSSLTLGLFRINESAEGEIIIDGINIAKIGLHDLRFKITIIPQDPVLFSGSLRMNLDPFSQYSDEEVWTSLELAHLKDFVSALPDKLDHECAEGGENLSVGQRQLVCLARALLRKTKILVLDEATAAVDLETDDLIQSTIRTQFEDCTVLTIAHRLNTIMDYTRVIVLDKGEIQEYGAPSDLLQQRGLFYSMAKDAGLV

[2] = target: T2, ABCG2 (BCRP) (Homo sapiens, UniProt Q9UNQ0); experiment: Inhibition of ABCG2 (unknown origin) expressed in MDCK2 cells co-expressing BCRP (unknown origin) assessed as effect on pheophorbide A accumulation at 10 uM pre-incubated for 20 mins followed by pheophorbide A addition and measured after 120 mins by flow cytometric analysis relative to Ko143; assay type: cell-based; conditions: probe pheophorbide A
T2 sequence (Q9UNQ0 whole entry): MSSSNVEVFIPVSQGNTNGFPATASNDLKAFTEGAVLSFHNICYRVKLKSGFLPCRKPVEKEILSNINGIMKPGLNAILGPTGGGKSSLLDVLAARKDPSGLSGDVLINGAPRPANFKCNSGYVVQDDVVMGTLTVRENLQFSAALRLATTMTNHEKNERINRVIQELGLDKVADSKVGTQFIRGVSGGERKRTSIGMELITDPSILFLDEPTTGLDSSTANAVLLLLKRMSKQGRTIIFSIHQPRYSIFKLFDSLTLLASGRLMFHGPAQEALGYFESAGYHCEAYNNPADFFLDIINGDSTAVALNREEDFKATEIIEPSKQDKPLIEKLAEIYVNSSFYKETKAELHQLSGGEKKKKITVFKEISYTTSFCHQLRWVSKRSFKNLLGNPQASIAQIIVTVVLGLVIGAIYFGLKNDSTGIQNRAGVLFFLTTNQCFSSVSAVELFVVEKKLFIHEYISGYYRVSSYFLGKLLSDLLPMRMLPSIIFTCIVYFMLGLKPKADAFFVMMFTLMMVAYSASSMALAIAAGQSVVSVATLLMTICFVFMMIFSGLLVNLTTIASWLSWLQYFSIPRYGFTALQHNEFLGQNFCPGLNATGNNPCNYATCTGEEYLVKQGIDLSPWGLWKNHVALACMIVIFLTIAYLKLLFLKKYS
Procedure, shortened: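 Pheophorbide A accumulation assay in ABCG2-transfected MDCK II BCRP cells. Ko143 at 10 µM set 100% and no compound set 0%. Screening was at 10 µM; compounds reaching >20% (+SEM) got IC50 curves constrained to the Ko143 maximum at 10 µM. Values are reported as mean ± SEM.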

[3] = tested on: ABCB1 (P-gp); experiment: Therapeutic index, ratio of GI50 for human A2780/ADR cells to IC50 for ABCB1 in human A2780/ADR cells; assay type: toxicity, cell-based; conditions: read-out: TI
Procedure, shortened: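 Therapeutic ratio = GI50 from the MTT cytotoxicity assay / IC50 from the inhibition assay in the same cell line. The cell lines were H69AR (calcein AM, ABCC1), A2780/ADR (calcein AM, ABCB1) and MDCK II BCRP (pheophorbide A, ABCG2).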

[4] = target: T3, Broad substrate specificity ATP-binding cassette transporter ABCG2 (Homo sapiens, UniProt Q9UNQ0); experiment: as §1, with “ABCG2” for “ABCC1”, “BCRP” for “MRP1”, “27)” for “7)”; assay type: cell-based
T3 sequence (Q9UNQ0 whole entry): T2 sequence (Q9UNQ0 whole entry)

[5] = target: T4, ATP-dependent translocase ABCB1 (Homo sapiens, UniProt P08183); experiment: as §1, with “of ABCB1” for “of ABCC1”, “co-expressing MDR1” for “co-expressing MRP1”, “at 0.5” for “at 5”, “value: 17)” for “value: 7)”; assay type: cell-based
T4 sequence (P08183 whole entry): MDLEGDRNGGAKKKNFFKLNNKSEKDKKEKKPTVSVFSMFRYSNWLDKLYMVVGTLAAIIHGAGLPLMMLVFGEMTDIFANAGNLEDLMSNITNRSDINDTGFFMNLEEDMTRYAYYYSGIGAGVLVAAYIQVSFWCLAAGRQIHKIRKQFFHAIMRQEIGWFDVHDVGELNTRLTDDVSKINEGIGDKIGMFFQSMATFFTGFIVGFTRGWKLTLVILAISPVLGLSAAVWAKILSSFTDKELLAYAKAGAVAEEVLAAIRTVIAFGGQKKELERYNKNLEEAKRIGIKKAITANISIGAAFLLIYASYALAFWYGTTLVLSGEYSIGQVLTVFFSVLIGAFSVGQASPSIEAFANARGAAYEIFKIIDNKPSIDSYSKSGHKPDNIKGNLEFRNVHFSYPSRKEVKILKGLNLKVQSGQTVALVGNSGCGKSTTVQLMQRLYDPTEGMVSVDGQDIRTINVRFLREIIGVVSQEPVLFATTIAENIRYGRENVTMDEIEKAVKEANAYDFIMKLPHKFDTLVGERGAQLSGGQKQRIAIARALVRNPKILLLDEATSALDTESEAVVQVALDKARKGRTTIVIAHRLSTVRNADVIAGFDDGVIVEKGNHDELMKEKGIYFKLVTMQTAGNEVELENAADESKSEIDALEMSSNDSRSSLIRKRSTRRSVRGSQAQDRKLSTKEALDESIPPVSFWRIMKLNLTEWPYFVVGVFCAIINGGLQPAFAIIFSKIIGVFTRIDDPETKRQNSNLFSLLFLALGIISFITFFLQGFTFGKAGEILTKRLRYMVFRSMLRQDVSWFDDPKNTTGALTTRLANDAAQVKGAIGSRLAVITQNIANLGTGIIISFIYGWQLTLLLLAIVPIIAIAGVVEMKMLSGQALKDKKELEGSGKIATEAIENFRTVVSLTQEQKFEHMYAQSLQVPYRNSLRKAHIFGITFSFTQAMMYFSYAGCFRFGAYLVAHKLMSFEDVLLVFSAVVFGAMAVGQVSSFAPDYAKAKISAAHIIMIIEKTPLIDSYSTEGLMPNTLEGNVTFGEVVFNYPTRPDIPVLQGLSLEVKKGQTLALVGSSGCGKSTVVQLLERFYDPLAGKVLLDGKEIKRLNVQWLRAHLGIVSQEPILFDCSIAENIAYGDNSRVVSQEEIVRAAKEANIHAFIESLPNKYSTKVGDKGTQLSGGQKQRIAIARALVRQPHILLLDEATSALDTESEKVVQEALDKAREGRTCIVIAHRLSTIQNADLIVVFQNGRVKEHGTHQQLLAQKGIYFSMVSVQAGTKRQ
Procedure, shortened: (§2)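 MDR reversal assay with daunorubicin at 10 nM–10 µM, alone or with test compound at 0.5, 1, 5 or 10 µM. Resistant cells were ABCB1-overexpressing A2780/ADR or MDCK II MDR1, with sensitive A2780 or MDCK II cells as comparators. Resistance factor = resistant GI50 / sensitive GI50. EC50 was derived from resistance factors versus modulator concentration. Values are from ≥3 experiments in duplicate ± SEM.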

[6] = target: T4, ATP-dependent translocase ABCB1; experiment: Reversal of ABCB1-mediated multidrug resistance in human A2780/ADR cells assessed as resistance factor by measuring [GI50(resistant cell line without or with compound)/ GI50(sensitive cell line)] at 5 uM incubated for 72 hrs by MTT assay (reference value: 49); assay type: cell-based; procedure, shortened: as §2
[7] = target: T4, ATP-dependent translocase ABCB1; experiment: Reversal of ABCB1-mediated multidrug resistance in human A2780/ADR cells assessed as resistance factor by measuring [GI50(resistant cell line without or with compound)/ GI50(sensitive cell line)] at 0.5 uM incubated for 72 hrs by MTT assay (reference value: 49); assay type: cell-based; procedure, shortened: as §2
[8] = Growth inhibition of human A2780 cells incubated for 72 hrs by MTT assay; assay type: cell-based
Procedure, shortened: (§3)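 MTT-based cytotoxicity assay giving GI50 of the compound alone in each listed parental, selected or transfected cell line.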

[9] = target: T4, ATP-dependent translocase ABCB1; experiment: Reversal of ABCB1-mediated multidrug resistance in human A2780/ADR cells assessed as resistance factor by measuring [GI50(resistant cell line without or with compound)/ GI50(sensitive cell line)] at 1 uM incubated for 72 hrs by MTT assay (reference value: 49); assay type: cell-based; procedure, shortened: as §2
[10] = target: T3, Broad substrate specificity ATP-binding cassette transporter ABCG2; experiment: Reversal of ABCG2-mediated multidrug resistance in human MCF-7/MX cells assessed as resistance factor by measuring [GI50(resistant cell line without or with compound)/ GI50(sensitive cell line)] incubated for 72 hrs by MTT assay (reference value: 789)
[11] = target: T4, ATP-dependent translocase ABCB1; experiment: as §1, with “ABCB1” for “ABCC1”, “MDR1” for “MRP1”, “17)” for “7)”; assay type: cell-based; procedure, shortened: as §2
[12] = Growth inhibition of human H69AR cells incubated for 72 hrs by MTT assay; procedure, shortened: as §3
[13] = Growth inhibition of human MCF7/MX cells incubated for 72 hrs by MTT assay; procedure, shortened: as §3
[14] = Growth inhibition of human MCF7 cells incubated for 72 hrs by MTT assay; assay type: cell-based; procedure, shortened: as §3
[15] = target: T1, Multidrug resistance-associated protein 1; experiment: as §1, with “at 1” for “at 5”; assay type: cell-based
[16] = Growth inhibition of MDCK2 cells co-expressing BCRP (unknown origin) after 72 hrs by MTT assay; assay type: ADME, cell-based, Canis lupus familiaris, MDCK-II; conditions: dog; procedure, shortened: as §3
[17] = target: ABCB1 (P-gp) (Homo sapiens, UniProt P08183); experiment: Inhibition of ABCB1 in human A2780/ADR cells at 10 uM preincubated for 30 mins followed by calcein AM addition and measured at 60 secs time interval by fluorescence assay relative to cyclosporine A; assay type: cell-based; conditions: probe calcein AM
Chain of ABCB1 (P-gp) (Homo sapiens, UniProt P08183) (P08183 whole entry): as above

[18] = target: T1, Multidrug resistance-associated protein 1; experiment: Reversal of ABCC1-mediated multidrug resistance in human H69AR cells assessed as resistance factor by measuring [GI50(resistant cell line without or with compound)/ GI50(sensitive cell line)] at 5 uM incubated for 72 hrs by MTT assay (reference value: 8.2); assay type: cell-based
[19] = target: T3, Broad substrate specificity ATP-binding cassette transporter ABCG2; experiment: as §1, with “of ABCG2” for “of ABCC1”, “co-expressing BCRP” for “co-expressing MRP1”, “at 0.5” for “at 5”, “value: 27)” for “value: 7)”; assay type: cell-based

RatioGI50 [1]: 2.2
inhibition at 2 h, 10 µM [2]: ≥ 20%
RatioGI50 [4]: 4.5
RatioGI50 [5]: 7.1
RatioGI50 [6]: 6.3
RatioGI50 [7]: 32
RatioGI50 [9]: 20
RatioGI50 [10]: 53
RatioGI50 [11]: 0.9
RatioGI50 [15]: 3.4
inhibition at 1 min, 10 µM [17]: ≥ 20%
RatioGI50 [18]: 3.8
RatioGI50 [19]: 21
SMILES: CC1CCc2c(sc3nc(-c4cccnc4)nc(N4CCN(C(C(N)=O)c5ccccc5)CC4)c23)C1 (centres undefined)
selectivity ratio [3]: 14.9
GI50 at 72 h [8]: 24.6 µM
GI50 at 72 h [12]: 56.9 µM
GI50 at 72 h [13]: 47 µM
GI50 at 72 h [14]: 57.8 µM
GI50 at 72 h [16]: 16.4 µM
